Results as given in ChEMBL document CHEMBL1770075, “Thermal solvent-free synthesis of novel pyrazolyl chalcones and pyrazolines as potential antimicrobial agents” (2011).
Values after ≈ are worked out from the molar mass of the structure shown.

Columns and labels:
Staphylococcus aureus [1] = assay: Antibacterial activity against methicillin-resistant Staphylococcus aureus after 24 hrs by disk diffusion method; format: functional
Staphylococcus aureus [2] = assay: Antibacterial activity against methicillin-resistant Staphylococcus aureus after 24 hrs by broth dilution method; format: functional
Aspergillus fumigatus [3] = assay: Antifungal activity against Aspergillus fumigatus after 48 hrs; format: functional
Summary of the method: (§1)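 Broth with two-fold serial dilutions of compound was inoculated with 1.6 × 10⁴–6 × 10⁴ c.f.u/ml and incubated at 35 °C. MIC is the lowest concentration that arrests growth. For MFC, 0.1 ml was spread on agar, colonies were counted after 48 h at 35 °C, and the endpoint was the lowest concentration killing 99.9%.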

Streptococcus pyogenes [4] = assay: Antibacterial activity against clinical isolate of Streptococcus pyogenes after 24 hrs by broth dilution method; format: functional
[5] = system: Trichophyton mentagrophytes; assay: Antifungal activity against Trichophyton mentagrophytes after 48 hrs by agar diffusion method; format: functional
Pseudomonas aeruginosa [6] = assay: Antibacterial activity against Pseudomonas aeruginosa ATCC 27853 after 24 hrs by disk diffusion method; format: functional
Talaromyces marneffei [7] = assay: Antifungal activity against Penicillium marneffei after 48 hrs; format: functional; summary of the method: as §1
Aspergillus fumigatus [8] = assay: Antifungal activity against Aspergillus fumigatus after 48 hrs by agar diffusion method; format: functional
Klebsiella pneumoniae [9] = assay: Bactericidal activity against clinical isolate of Klebsiella pneumoniae after 18 to 24 hrs by colony counting method; format: functional
Talaromyces marneffei [10] = assay: Antifungal activity against Penicillium marneffei after 48 hrs by agar diffusion method; format: functional
Escherichia coli [11] = assay: Antibacterial activity against Escherichia coli ATCC 25922 after 24 hrs by disk diffusion method; format: functional
Pseudomonas aeruginosa [12] = assay: Antibacterial activity against Pseudomonas aeruginosa ATCC 27853 after 24 hrs by broth dilution method; format: functional; details: ATCC 27853, 24 h
Escherichia coli [13] = assay: Bactericidal activity against Escherichia coli ATCC 25922 after 18 to 24 hrs by colony counting method; format: functional
Summary of the method: (§2)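 Colonies were counted after 18–24 h at 35 °C. MBC is the lowest concentration that kills 99.9% of the inoculum.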

Streptococcus pyogenes [14] = assay: Bactericidal activity against clinical isolate of Streptococcus pyogenes after 18 to 24 hrs by colony counting method; format: functional
Pseudomonas aeruginosa [15] = assay: Bactericidal activity against Pseudomonas aeruginosa ATCC 27853 after 18 to 24 hrs by colony counting method; format: functional; summary of the method: as §2
[16] = system: Trichophyton mentagrophytes; assay: Antifungal activity against Trichophyton mentagrophytes after 48 hrs; format: functional; summary of the method: as §1
Candida albicans [17] = assay: Antifungal activity against Candida albicans after 48 hrs by agar diffusion method; format: functional
Candida albicans [18] = assay: Antifungal activity against Candida albicans after 48 hrs; format: functional; summary of the method: as §1
Streptococcus pyogenes [19] = assay: Antibacterial activity against clinical isolate of Streptococcus pyogenes after 24 hrs by disk diffusion method; format: functional
Escherichia coli [20] = assay: Antibacterial activity against Escherichia coli ATCC 25922 after 24 hrs by broth dilution method; format: functional; details: ATCC 25922, 24 h
Klebsiella pneumoniae [21] = assay: Antibacterial activity against clinical isolate of Klebsiella pneumoniae after 24 hrs by disk diffusion method; format: functional
Staphylococcus aureus [22] = assay: Bactericidal activity against methicillin-resistant Staphylococcus aureus after 18 to 24 hrs by colony counting method; format: functional; summary of the method: as §2
Klebsiella pneumoniae [23] = assay: Antibacterial activity against clinical isolate of Klebsiella pneumoniae after 24 hrs by broth dilution method; format: functional
Staphylococcus aureus [24] = assay: Antibacterial activity against methicillin-resistant Staphylococcus aureus at 30 ug after 24 hrs by Halo zone test; details: read-out: DIZ
Klebsiella pneumoniae [25] = assay: Antibacterial activity against clinical isolate of Klebsiella pneumoniae at 30 ug after 24 hrs by Halo zone test; details: read-out: DIZ
Streptococcus pyogenes [26] = assay: Antibacterial activity against clinical isolate of Streptococcus pyogenes after 24 hrs at 30 ug by Halo zone test; details: read-out: DIZ
Pseudomonas aeruginosa [27] = assay: microbe, parasite or virus in culture; details: ATCC 27853, 24 h, read-out: DIZ

Cc1nn(-c2ccccc2)c(Cl)c1/C=C/C(=O)C1C(=O)NC(=S)NC1=O
diameter of the inhibition zone (DIZ) (Staphylococcus aureus [1]): 17.1 mm
MIC (Staphylococcus aureus [2]): 25 µg/mL (≈ 64.3 µM)
MFC (Aspergillus fumigatus [3]): 50 µg/mL (≈ 129 µM)
MIC (Aspergillus fumigatus [3]): 25 µg/mL (≈ 64.3 µM)
MIC (Streptococcus pyogenes [4]): 25 µg/mL (≈ 64.3 µM)
diameter of the inhibition zone (DIZ) [5]: 17.1 mm
diameter of the inhibition zone (DIZ) (Pseudomonas aeruginosa [6]): 22.1 mm
MFC (Talaromyces marneffei [7]): 100 µg/mL (≈ 257 µM)
MIC (Talaromyces marneffei [7]): 25 µg/mL (≈ 64.3 µM)
diameter of the inhibition zone (DIZ) (Aspergillus fumigatus [8]): 17.9 mm
MBC (Klebsiella pneumoniae [9]): 50 µg/mL (≈ 129 µM)
diameter of the inhibition zone (DIZ) (Talaromyces marneffei [10]): 14.1 mm
diameter of the inhibition zone (DIZ) (Escherichia coli [11]): 20.7 mm
MIC (Pseudomonas aeruginosa [12]): 25 µg/mL (≈ 64.3 µM)
MBC (Escherichia coli [13]): 100 µg/mL (≈ 257 µM)
MBC (Streptococcus pyogenes [14]): 100 µg/mL (≈ 257 µM)
MBC (Pseudomonas aeruginosa [15]): 100 µg/mL (≈ 257 µM)
MFC [16]: 50 µg/mL (≈ 129 µM)
MIC [16]: 25 µg/mL (≈ 64.3 µM)
diameter of the inhibition zone (DIZ) (Candida albicans [17]): 20.4 mm
MFC (Candida albicans [18]): 50 µg/mL (≈ 129 µM)
MIC (Candida albicans [18]): 25 µg/mL (≈ 64.3 µM)
diameter of the inhibition zone (DIZ) (Streptococcus pyogenes [19]): 18.4 mm
MIC (Escherichia coli [20]): 50 µg/mL (≈ 129 µM)
diameter of the inhibition zone (DIZ) (Klebsiella pneumoniae [21]): 15.4 mm
MBC (Staphylococcus aureus [22]): 50 µg/mL (≈ 129 µM)
MIC (Klebsiella pneumoniae [23]): 25 µg/mL (≈ 64.3 µM)

Cc1nn(-c2ccccc2)c(Cl)c1/C=C/C(=O)C1C(=O)N(C)C(=O)N(C)C1=O
diameter of the inhibition zone (DIZ) (Staphylococcus aureus [1]): 17.3 mm
MIC (Staphylococcus aureus [2]): 25 µg/mL (≈ 62.4 µM)
MFC (Aspergillus fumigatus [3]): 50 µg/mL (≈ 125 µM)
MIC (Aspergillus fumigatus [3]): 25 µg/mL (≈ 62.4 µM)
MIC (Streptococcus pyogenes [4]): 25 µg/mL (≈ 62.4 µM)
diameter of the inhibition zone (DIZ) [5]: 17.2 mm
diameter of the inhibition zone (DIZ) (Pseudomonas aeruginosa [6]): 25.2 mm
MFC (Talaromyces marneffei [7]): 50 µg/mL (≈ 125 µM)
MIC (Talaromyces marneffei [7]): 25 µg/mL (≈ 62.4 µM)
diameter of the inhibition zone (DIZ) (Aspergillus fumigatus [8]): 18.6 mm
MBC (Klebsiella pneumoniae [9]): 100 µg/mL (≈ 249 µM)
diameter of the inhibition zone (DIZ) (Talaromyces marneffei [10]): 14.8 mm
diameter of the inhibition zone (DIZ) (Escherichia coli [11]): 22.2 mm
MIC (Pseudomonas aeruginosa [12]): 25 µg/mL (≈ 62.4 µM)
MBC (Escherichia coli [13]): 50 µg/mL (≈ 125 µM)
MBC (Streptococcus pyogenes [14]): 50 µg/mL (≈ 125 µM)
MBC (Pseudomonas aeruginosa [15]): 100 µg/mL (≈ 249 µM)
MFC [16]: 50 µg/mL (≈ 125 µM)
MIC [16]: 25 µg/mL (≈ 62.4 µM)
diameter of the inhibition zone (DIZ) (Candida albicans [17]): 21.3 mm
MFC (Candida albicans [18]): 50 µg/mL (≈ 125 µM)
MIC (Candida albicans [18]): 25 µg/mL (≈ 62.4 µM)
diameter of the inhibition zone (DIZ) (Streptococcus pyogenes [19]): 20.1 mm
MIC (Escherichia coli [20]): 25 µg/mL (≈ 62.4 µM)
diameter of the inhibition zone (DIZ) (Klebsiella pneumoniae [21]): 16.1 mm
MBC (Staphylococcus aureus [22]): 50 µg/mL (≈ 125 µM)
MIC (Klebsiella pneumoniae [23]): 50 µg/mL (≈ 125 µM)

O=C(O)c1cn(C2CC2)c2cc(N3CCNCC3)c(F)cc2c1=O [CIPROFLOXACIN]
zone of inhibition at 30 µg/disc (Staphylococcus aureus [24]): 25 mm
zone of inhibition at 30 µg/disc (Klebsiella pneumoniae [25]): 18 mm
zone of inhibition at 30 µg/disc (Streptococcus pyogenes [26]): 24 mm
zone of inhibition at 30 µg/disc (Pseudomonas aeruginosa [27]): 32 mm
MBC (Escherichia coli [13]): 50 µg/mL (≈ 151 µM)
MBC (Pseudomonas aeruginosa [15]): 25 µg/mL (≈ 75.4 µM)
MBC (Staphylococcus aureus [22]): 50 µg/mL (≈ 151 µM)

Cc1nn(-c2ccccc2)c(Cl)c1C1CC(C2C(=O)NC(=S)NC2=O)=NN1 (stereo not drawn)
diameter of the inhibition zone (DIZ) (Staphylococcus aureus [1]): 14.2 mm
MIC (Staphylococcus aureus [2]): 100 µg/mL (≈ 248 µM)
MFC (Aspergillus fumigatus [3]): 100 µg/mL (≈ 248 µM)
MIC (Aspergillus fumigatus [3]): 25 µg/mL (≈ 62.1 µM)
MIC (Streptococcus pyogenes [4]): 50 µg/mL (≈ 124 µM)
diameter of the inhibition zone (DIZ) [5]: 15.8 mm
diameter of the inhibition zone (DIZ) (Pseudomonas aeruginosa [6]): 18.2 mm
MFC (Talaromyces marneffei [7]): > 100 µg/mL
MIC (Talaromyces marneffei [7]): > 100 µg/mL
diameter of the inhibition zone (DIZ) (Aspergillus fumigatus [8]): 16.2 mm
MBC (Klebsiella pneumoniae [9]): > 100 µg/mL
diameter of the inhibition zone (DIZ) (Talaromyces marneffei [10]): 13.1 mm
diameter of the inhibition zone (DIZ) (Escherichia coli [11]): 19.1 mm
MIC (Pseudomonas aeruginosa [12]): 50 µg/mL (≈ 124 µM)
MBC (Escherichia coli [13]): 100 µg/mL (≈ 248 µM)
MBC (Streptococcus pyogenes [14]): 100 µg/mL (≈ 248 µM)
MBC (Pseudomonas aeruginosa [15]): 100 µg/mL (≈ 248 µM)
MFC [16]: 100 µg/mL (≈ 248 µM)
MIC [16]: 25 µg/mL (≈ 62.1 µM)
diameter of the inhibition zone (DIZ) (Candida albicans [17]): 20.2 mm
MFC (Candida albicans [18]): 100 µg/mL (≈ 248 µM)
MIC (Candida albicans [18]): 50 µg/mL (≈ 124 µM)
diameter of the inhibition zone (DIZ) (Streptococcus pyogenes [19]): 15.2 mm
MIC (Escherichia coli [20]): 50 µg/mL (≈ 124 µM)
diameter of the inhibition zone (DIZ) (Klebsiella pneumoniae [21]): 14.4 mm
MBC (Staphylococcus aureus [22]): > 100 µg/mL
MIC (Klebsiella pneumoniae [23]): 50 µg/mL (≈ 124 µM)
